Screens (PubChem BioAssay)
The list is not random: actives were taken first. Their share in the collection is about 6.7%.
CHOP inhibitor: inhibitors of CHOP induction in ER stress response | CHO-K1 CHOP-promoter luciferase, tunicamycin-induced, 15-18 h | inhibition, % at 10 µM | 220,000 compounds, 3.8% hits;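 active = compounds that reduced the stress-induced luciferase reporter signal by more than about 70% of percent inhibition, limit read from the data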
GRIN3A LBD mod: NR3A (human) ligand-binding domain modulation; Tm shift relative to glycine control, % at 25 µM; 340,000 compounds, 2.5% hits; NR3A LBD differential scanning fluorimetry, Tm shift; 0% = protein alone, 100% = glycine-bound protein;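 active = melting temperature shift of at least 10% of the positive control shift, at one fixed dose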
Beta cell apopt: blocks beta cell apoptosis; protection from apoptosis, % (no concentration beside the values); 300,000 compounds, 0.8% hits; INS-1E cytokine-induced death, ATP luminescence, 48 h; percent of positive-control rescue, neutral wells zero;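 active = Every replicate reaches about 75%, or at least half do and their mean reaches it too, limit read from the data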;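 also: higher means more ATP so stronger rescue from cytokine killing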
PREPL inh: inhibitors of human prolyl oligopeptidase-like enzyme PREPL | recombinant PREPL, fluorescence polarization activity-based probe | inhibition, % at 5.96 µM | 320,000 compounds, 0.68% hits; in the data active = inhibition above about 43%
Target sequence (Q4J6C6 whole entry, looked up): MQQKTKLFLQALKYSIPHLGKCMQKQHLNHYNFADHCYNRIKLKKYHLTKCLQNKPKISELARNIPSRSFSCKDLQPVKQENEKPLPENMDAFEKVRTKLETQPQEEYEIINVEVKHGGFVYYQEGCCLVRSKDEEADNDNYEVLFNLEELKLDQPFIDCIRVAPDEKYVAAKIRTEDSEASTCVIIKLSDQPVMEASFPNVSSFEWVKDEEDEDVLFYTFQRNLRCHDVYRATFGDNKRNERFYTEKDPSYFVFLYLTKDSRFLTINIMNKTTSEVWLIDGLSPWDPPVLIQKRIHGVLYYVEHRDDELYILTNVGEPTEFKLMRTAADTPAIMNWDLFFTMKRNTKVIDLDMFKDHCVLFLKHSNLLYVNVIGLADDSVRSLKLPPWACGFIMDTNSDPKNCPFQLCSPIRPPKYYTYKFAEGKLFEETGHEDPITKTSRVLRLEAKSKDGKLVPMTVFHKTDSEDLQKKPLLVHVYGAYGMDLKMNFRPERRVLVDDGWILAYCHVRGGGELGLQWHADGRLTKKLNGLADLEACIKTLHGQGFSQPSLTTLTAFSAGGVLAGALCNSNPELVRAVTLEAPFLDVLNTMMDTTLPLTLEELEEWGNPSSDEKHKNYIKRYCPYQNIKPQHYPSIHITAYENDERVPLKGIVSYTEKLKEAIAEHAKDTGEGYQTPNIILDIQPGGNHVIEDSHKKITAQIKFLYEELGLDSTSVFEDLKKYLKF
T cruzi inh: blocks replication of Trypanosoma cruzi; T. cruzi beta-gal in NIH3T3, luminescence, 90 h; inhibition, % (test concentration not listed); 300,000 compounds, 1.4% hits; AID 1885;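 active = mean inhibition across valid replicates above about 55%, limit read from the data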;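 also: signal also drops with host cell toxicity which is not excluded here; higher percent means less beta-gal luminescence so fewer parasites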
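compound dosing = single 50 nL compound addition per well in DMSO | material = NIH/3T3 host cells with β-galactosidase reporter T. cruzi | input = 5,000 host fibroblasts per well | timing = ≥90 h infection period, 3 h prior cell attachment | read-out basis = percent inhibition of parasite-derived β-gal signal | detection = GalScreen β-gal luminescence, detergent lysis, 60 min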
CSC inhib: cancer stem cell inhibition; cancer stem cell-like cells viability, luminescence; inhibition, % at 7.5 µM; 300,000 compounds, 1.1% hits; in the data active = inhibition above about 75%; tested in HMLE shEcad cells
Large screens that a line does not name were inactive.

O=C(Nc1ccncc1)Nc1ccccc1Cl	none (no result: CHOP inhibitor)
CCOC(=O)[C@H]1[C@H]2COc3cc(OC)ccc3[C@@H]2N2C(=O)CN(C)C(=O)[C@@]12C	none (no result: CHOP inhibitor, T cruzi inh)
O=C(CNC(=S)N(CCCN1CCOCC1)Cc1cccs1)N1CCCC1	none
COc1ccc(C(=O)Nc2ccc(C(=O)Nc3cccc(C)c3)cc2)cc1	GRIN3A LBD mod 14 (no result: CHOP inhibitor)
Cc1ccc(C(=O)c2cccc(N)c2)cc1C	CHOP inhibitor 78.5
CCSc1nc2c(cnn2-c2ccccc2)c(=O)n1N	none
COc1ccc(Cl)c2sc(N3CCN(C(C)=O)CC3)nc12	none (no result: CHOP inhibitor)
COc1cccc(NC(=O)c2nc3nc(C)cc(C(F)F)n3n2)c1	none
COc1ccc(/C=N/NC(=O)c2cccc(NC(=O)c3ccc(Cl)cc3)c2)c(OC)c1	GRIN3A LBD mod 11
C=CCn1c2ccccc2c2n[nH]c(=S)nc21	none (no result: CHOP inhibitor, Beta cell apopt, PREPL inh, CSC inhib)
Cc1ccccc1OCC(=O)Nc1ccccc1N1CCCCC1	CHOP inhibitor 89
C=CCNc1oc(Cc2cccc3ccccc23)nc1C#N	none
Cc1ccc(SC(C)c2nc(-c3ccccc3)no2)cc1 (centres undefined)	CHOP inhibitor 72.4
Nc1n[nH]c(N)c1N=Nc1ccc(Cl)cc1Cl	GRIN3A LBD mod 20.1
O=C(CN1C(=O)/C(=C/c2cccc(Br)c2)SC1=S)Nc1cccnc1	none
O=C(NCO)c1cccnc1	none (no result: CHOP inhibitor, Beta cell apopt, PREPL inh, T cruzi inh, CSC inhib)
CC(=O)c1cccc(CN2CCC(n3nccc3NC(=O)c3ccc4c(c3)OCO4)CC2)c1	none (no result: CHOP inhibitor)
O=C(CCN1C(=O)/C(=C/c2cccs2)SC1=S)Nc1ccccc1O	GRIN3A LBD mod 15 (no result: CHOP inhibitor)
COc1cc(NC(=O)c2cccc(F)c2)ccc1NC(=O)c1cc2ccccc2o1	GRIN3A LBD mod 36.0 (no result: CHOP inhibitor)
Cc1nn(C(C)C(=O)NC(C)CCc2ccccc2)c(=O)c2cc3occc3n12 (centres undefined)	none (no result: CHOP inhibitor)
COc1ccccc1-c1cc(-c2ccccc2)nc(SCC(=O)O)c1C#N	none (no result: CHOP inhibitor, PREPL inh)
O=C(/C=C/c1ccccc1)Nc1ccc(S(=O)(=O)N2CCOCC2)cc1	GRIN3A LBD mod 31.3, T cruzi inh inconclusive (no result: CHOP inhibitor)
CC(C)=C1C2CCC1C(C(=O)NCc1ccccc1)C2C(=O)O (centres undefined)	CHOP inhibitor 82
Cc1ccc(-c2cc(N)n3nc(-c4ccc(C)cc4)cc3n2)cc1	CHOP inhibitor 74.3, GRIN3A LBD mod 26.9
C=C1/C=C(\C)[C@](C)(O)C[C@H](O)CC(=O)[C@H](O)[C@@H](O)[C@H](C)C[C@H](C)OC(=O)/C(C)=C/CC/C=C/[C@@H]2O[C@H]2C[C@H](C)C1	Beta cell apopt 92 (no result: CHOP inhibitor, GRIN3A LBD mod, T cruzi inh, CSC inhib)
CCOC(=O)c1c2c(n(C)c1C)C(=O)C(=O)c1ccc(Br)cc1-2	CSC inhib 121 (no result: CHOP inhibitor)
O=[N+]([O-])c1cccnc1N/N=C/c1ccccc1O	Beta cell apopt 110
CC1(c2nnc(-c3cccc(Cl)c3)o2)CC(c2ccccc2F)=NO1 (centres undefined)	GRIN3A LBD mod 12.9 (no result: CHOP inhibitor, CSC inhib)
CN(C)c1ccc(N2C(=NC(=O)COc3ccccc3)SC3CS(=O)(=O)CC32)cc1 (centres undefined)	none (no result: CHOP inhibitor)
CCC(C)[C@H]1CNC(=S)N1CCC12CC3CC(CC(C3)C1)C2 (some centres undefined)	CHOP inhibitor 80.5
COc1ccc(-c2nnc(N3CCC(C)CC3)c3ccccc23)cc1	CHOP inhibitor 85
COc1ccc(N(CCCN2C(=O)c3cccc4cccc(c34)C2=O)C(=O)c2ccncc2)cc1	T cruzi inh 55.4
CCC(OC(C)=O)c1cc2c(cc1[N+](=O)[O-])OCCO2 (centres undefined)	none
Cc1noc(C)c1S(=O)(=O)Nc1ccc(C(=O)Nc2ccc(OC(F)(F)F)cc2)cc1	GRIN3A LBD mod 12 (no result: CHOP inhibitor)
Cc1ccc(NCc2ccccc2)cc1	T cruzi inh 58.5
O=C(CSc1nnc(-c2ccncc2)n1Cc1ccco1)Nc1nc(-c2ccccc2)cs1	CHOP inhibitor 77
O=C(NCc1cccs1)c1csc2ccccc12	none
CCOC(=O)c1nc(C)nc(Sc2n[nH]c(-c3cc(C(F)(F)F)cc(C(F)(F)F)c3)n2)c1C	CHOP inhibitor 71.9, GRIN3A LBD mod 12.8
O=C(CN1C(=O)C2CC=CCC2C1=O)Nc1ccc(S(=O)(=O)Nc2nccs2)cc1 (centres undefined)	none
COc1ccc(-c2cc(-c3nc4ccccn4c3NCc3ccccc3)ccc2OC)cc1	Beta cell apopt 125, CSC inhib 98 (no result: CHOP inhibitor, T cruzi inh)
Cc1cc2ccccc2c(=O)n1CC(=O)NCC(=O)N1CCN(c2ccccc2F)CC1	none
OC(COCc1ccccc1)CN1CCN(Cc2ccc3c(c2)OCO3)CC1 (centres undefined)	none (no result: CSC inhib)
COc1ccc(Cl)cc1C=CC=NNS(=O)(=O)c1ccc(C)cc1	GRIN3A LBD mod 20 (no result: CHOP inhibitor, Beta cell apopt, PREPL inh, T cruzi inh, CSC inhib)
CC(=O)N1CCN(c2ccccc2NC(=O)COc2cc(C)ccc2C(C)C)CC1	none (no result: T cruzi inh)
CCN(CC)Cc1c(C(=O)N/N=C/c2cccs2)nnn1-c1nonc1N	none (no result: CHOP inhibitor)
CCCOc1ccc(/C=N/Nc2cccc([N+](=O)[O-])c2)c(O)c1	CHOP inhibitor 74, GRIN3A LBD mod 33, CSC inhib 113
CC1(C)Oc2ccc3ccc(=O)oc3c2C(N2CCCCC2)C1O (centres undefined)	none
Cc1ccc(C(C)(C)C)c(OCCCn2ccnc2)c1	none
Cc1cc(/C=N/n2c(COc3ccccc3C)nc3ccccc3c2=O)c(O)c([N+](=O)[O-])c1	Beta cell apopt 79, T cruzi inh 67
CCCCC(=O)OCC(=O)Nc1ccc(OC(F)F)cc1	GRIN3A LBD mod 13
COc1ccc(/C=N/NC(=O)c2ccc(NC(=O)c3cccc([N+](=O)[O-])c3)cc2)c(OC)c1	GRIN3A LBD mod 18
O=C(O)c1ccc(Cl)c(S(=O)(=O)N(Cc2ccccc2)c2ccccc2)c1	none (no result: CHOP inhibitor)
CCOC(=O)c1ccc2c(c1)nc(COc1ccc(OC)cc1)n2CC	none (no result: Beta cell apopt, CSC inhib)
CC(C)CCSc1nc2[nH]ncc2c(=O)[nH]1	none
COc1ccc(NC(=O)CN(C)C(=O)c2cccc(S(=O)(=O)N3CCN(c4ccc(F)cc4)CC3)c2)cc1	none (no result: CHOP inhibitor, Beta cell apopt, PREPL inh, T cruzi inh, CSC inhib)
O=C(CNc1cccc2ccccc12)N/N=C/c1ccc[nH]1	none
O=c1[nH]c(CN2CCN(c3ccc(O)cc3)CC2)nc2scc(-c3ccc(Cl)cc3)c12	CSC inhib 105
Cc1cc(Cl)ccc1OC(C)C(=O)Nc1ccc(S(=O)(=O)Nc2cnc3ccccc3n2)cc1 (centres undefined)	GRIN3A LBD mod 13.6
O=C1CC(=O)N(c2cccc(F)c2)N1	none
